Holding throughout (assay type): functional
Experiment [1] deals with MCF7. Kind of experiment: Estrogenic activity in human MCF7 cells assessed as drug level causing stimulation of cell proliferation equivalent to 10 pM estradiol by alamar blue assay. Put shortly: (§1)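 MCF-7 cells were maintained in MEM with 6 ng/mL insulin, pyruvate, NEAA, glutamine and 10% FBS. For the assay, 1 × 10^4 cells/well went into phenol red-free RPMI with 5% DCC-treated FBS. Compounds were given in DMSO (control 1% DMSO) at 10 nM–100 µM for 96 h at 37 °C. Estradiol dilutions served as reference. Read-out: Alamar Blue, 3 h, fluorescence ex 530/em 590 nm. Values came from linear regression, ≥5 concentrations, quadruplicate.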
(In general: Alamar Blue is a resazurin reagent that responds to reducing activity.)

Experiment [2] relates to MCF7. Kind of experiment: Estrogenic activity in human MCF7 cells assessed as drug level causing stimulation of cell proliferation equivalent to 100 pM estradiol by alamar blue assay. The method in brief: as §1
Experiment [3] relates to T47D. Kind of experiment: Estrogenic activity in human T47D cells assessed as drug level causing stimulation of cell proliferation equivalent to 10 pM estradiol by alamar blue assay. The method in brief:
(§2)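 T47D cells were grown in RPMI-1640 with pyruvate, NEAA, glutamine and 10% FBS, then plated at 1 × 10^4 cells/well in phenol red-free RPMI with 5% DCC-treated FBS. Compounds were added in DMSO (1% DMSO control) and incubated 96 h at 37 °C, 5% CO2, alongside serial estradiol. Alamar Blue was read after 3 h (ex 530/em 590 nm). Values came from linear regression over ≥5 concentrations, quadruplicate.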

The test system of experiment [4] is T47D. Nature of the experiment: Estrogenic activity in human T47D cells assessed as drug level causing stimulation of cell proliferation equivalent to 100 pM estradiol by alamar blue assay. Put shortly: as §2

With `COc1cc(-c2coc3cc4c(c(OC)c3c2=O)OCO4)cc(OC)c1OC` [IRISFLORENTIN], in the experiment on MCF7 [1], the Activity came to 50.3 µM.

Turning to `O=C(Cc1cc(O)cc(O)c1)c1ccc(O)cc1` [BELAMPHENONE], the Activity amounted to 0.8 µM with MCF7 [1], 12.8 µM in the experiment on MCF7 [2], 0.09 µM with T47D [3] and 37.1 µM with T47D [4].

As to `Oc1ccc(/C=C/c2cc(O)cc(O)c2)cc1` [RESVERATROL], the Activity is 1.6 µM with MCF7 [1] and 0.03 µM with T47D [3].

For the compound `COc1c(O)cc2occ(-c3ccc(O)cc3)c(=O)c2c1O` [TECTORIGENIN], the Activity stood at 0.3 µM in the experiment on MCF7 [1], 1 µM with MCF7 [2], 0.04 µM with T47D [3] and 0.5 µM in the experiment on T47D [4].

As for `O=c1c(-c2ccc(O)cc2)coc2cc(O)cc(O)c12` [GENISTEIN], the Activity in the experiment on MCF7 [1] was 0.003 µM; in the experiment with MCF7 [2] it was 0.013 µM; in the experiment on T47D [3] it was 0.001 µM; with T47D [4], 0.009 µM.

As for `COc1c(O[C@@H]2O[C@H](CO)[C@@H](O)[C@H](O)[C@H]2O)cc2occ(-c3ccc(O)cc3)c(=O)c2c1O` [TECTORIDIN], the Activity was 0.02 µM with MCF7 [1], 0.08 µM with MCF7 [2] and 0.2 µM with T47D [3].

Consider `COc1ccc(-c2coc3cc(O[C@@H]4O[C@H](CO)[C@@H](O)[C@H](O)[C@H]4O)c(OC)c(O)c3c2=O)cc1O` [IRISTECTORIN A], for which, in the experiment on MCF7 [1], the Activity was 26.1 µM.

Consider `O=C(c1ccc(O)cc1)c1c(O)cc(O)cc1O` [IRIFLOPHENONE], for which the results for the Activity in the experiment on MCF7 [1], in the experiment with MCF7 [2] and in the experiment with T47D [3] were 0.7 µM, 6.8 µM and 4.9 µM, respectively.

Consider `COc1c(O)cc2occ(-c3ccc(O)c(O)c3)c(=O)c2c1O` [IRILIN D], for which the Activity came to 5.6 µM in the experiment on MCF7 [1] and 12.7 µM in the experiment with MCF7 [2].

With `COc1cc(-c2coc3cc(O[C@@H]4O[C@H](CO)[C@@H](O)[C@H](O)[C@H]4O)c(OC)c(O)c3c2=O)ccc1O` [IRISTECTORIN B], the Activity in the experiment on MCF7 [1] came to 77.3 µM.

These data come from ChEMBL document CHEMBL1158700, “Phenolic constituents of the rhizomes of the Thai medicinal plant Belamcanda chinensis with proliferative activity for two breast cancer cell lines” (2005).
